Assay results published in ChEMBL document CHEMBL4715681, “Targeting miRNA by tunable small molecule binders: peptidic aminosugar mediated interference in miR-21 biogenesis reverts epithelial to mesenchymal transition” (Medchemcomm, 2018).
Converted amounts (≈) assume the structure as drawn. “And” between values parts separate entries of the source, which are not always exact repeats. Equal entries are not always repeated. The source made the active and inactive calls. The calls are words filed in the database; no cut-off is given here.

Assays:
Staphylococcus aureus [1] = assay: Antibacterial activity against Staphylococcus aureus ATCC 25923 assessed as reduction in bacterial growth at 64 uM incubated for 15 to 20 hrs by broth microdilution method relative to control; type: functional; details: time 15-20 hrs, read-out: GI
Pseudomonas aeruginosa [2] = assay: Antibacterial activity against Pseudomonas aeruginosa ATCC 27853 assessed as reduction in bacterial growth at 12.5 uM incubated for 15 to 20 hrs by broth microdilution method relative to control; details: time 15-20 hrs
Escherichia coli [3] = assay: Antibacterial activity against Escherichia coli ATCC 25922 assessed as reduction in bacterial growth at 12.5 uM incubated for 15 to 20 hrs by broth microdilution method relative to control; details: time 15-20 hrs
MCF7 [4] = assay: Antiproliferative activity against human MCF7 cells assessed as reduction in Ki67 expression at 5 uM incubated for 48 hrs by fluorescence microscopy; type: functional, cell-based
Outline: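 MCF7 cells seeded on coverslips (8x10⁴ per well) and grown 24 h at 37 °C, 5% CO₂, then treated 48 h at 5 μM; untreated and kanamycin controls. Fixed in 3% paraformaldehyde, permeabilized with 0.2% Triton X-100, blocked with 0.5% BSA. Stained with anti-Ki67 (1:1000, overnight) and Alexa Fluor 488 secondary (1:2000, 2 h). Nuclear speckles imaged.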

microRNA 21 [5] = assay: Displacement of F-neo from premature miRNA21 (unknown origin) at 100 nM by fluorescence assay relative to control; type: nucleic-acid assay
Outline: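 Competition fluorescence: pre-miR21 (12.5 nM, annealed 75→25 °C at 1 °C/min) complexed with 100 nM F-neo in 10 mM phosphate, 25 mM KCl, 0.05 mM EDTA, pH 6.5. Test agent added at 100 nM. Emission read at ex 485/em 525 nm. Percent binding = (I−Ic)×100/(Ineo−Ic), referenced to 100 nM kanamycin; duplicate controls.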

Staphylococcus aureus [6] = assay: Antibacterial activity against methicillin-resistant Staphylococcus aureus ATCC 1960649 assessed as reduction in bacterial growth at 64 uM incubated for 15 to 20 hrs by broth microdilution method relative to control; type: functional; details: time 15-20 hrs; for inhibition of growth at 64 µM: read-out: GI
Escherichia coli [7] = assay: Antibacterial activity against Escherichia coli ATCC 25922 assessed as reduction in bacterial growth at 64 uM incubated for 15 to 20 hrs by broth microdilution method relative to control; type: functional; details: time 15-20 hrs, read-out: GI
Escherichia coli [8] = assay: Antibacterial activity against Escherichia coli ATCC 25922 assessed as reduction in bacterial growth incubated for 15 to 20 hrs by broth microdilution method; type: functional; details: time 15-20 hrs
Outline: (§1)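 MIC by CLSI broth microdilution on exponential-phase cultures, in triplicate. Compound stocks were made at 10× final in 10% DMSO and added to the bacterial suspension (about 3 x 10⁵ cells/mL in cation-adjusted Mueller-Hinton broth). Final concentrations were 2-fold serial dilutions from 50 μM to 0.78 μM. Plates were incubated humidified at 37°C for 15-20 h, growth was read as absorbance at 595 nm, and % inhibition was averaged from the triplicates.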

Pseudomonas aeruginosa [9] = assay: Antibacterial activity against Pseudomonas aeruginosa ATCC 27853 assessed as reduction in bacterial growth at 64 uM incubated for 15 to 20 hrs by broth microdilution method relative to control; type: functional; details: time 15-20 hrs, read-out: GI
Staphylococcus aureus [10] = assay: Antibacterial activity against Staphylococcus aureus ATCC 25923 assessed as reduction in bacterial growth incubated for 15 to 20 hrs by broth microdilution method; type: functional; details: time 15-20 hrs; outline: as §1
Pseudomonas aeruginosa [11] = assay: Antibacterial activity against Pseudomonas aeruginosa ATCC 27853 assessed as reduction in bacterial growth incubated for 15 to 20 hrs by broth microdilution method; type: functional; details: time 15-20 hrs
Outline: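 CLSI broth microdilution on exponential-phase bacteria, ~3 x 10⁵ cells/mL in cation-adjusted Mueller-Hinton broth. Serial 2-fold dilutions give final 50 to 0.78 μM from 10x stocks in 10% DMSO. Incubated 15-20 h at 37°C, humidified. Growth read at 595 nm; percent inhibition averaged from triplicates to give MIC.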

Staphylococcus aureus [12] = assay: Antibacterial activity against methicillin-resistant Staphylococcus aureus ATCC 1960649 assessed as reduction in bacterial growth incubated for 15 to 20 hrs by broth microdilution method; type: functional; details: time 15-20 hrs; outline: as §1
microRNA 21 [13] = assay: Displacement of F-neo from premature miRNA21 (unknown origin) by fluorescence assay; type: nucleic-acid assay
microRNA 21 [14] = assay: Inhibition of premature miRNA-21 (unknown origin) transfected in human MCF7 cells assessed as reduction of maturation of pre-miRNA21 at 5 uM incubated for 48 hrs by qPCR analysis; type: cell-based
Outline: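 MCF7 cells treated 48 h at 5 μM, as for the Western blots. Total RNA extracted with TRIzol and DNase-treated; 400-500 ng polyadenylated and reverse-transcribed with oligo(dT) adaptor. SYBR qPCR run in triplicate for mature miR21, normalized to U6 snRNA, fold change by 2^-ΔΔCt.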

Staphylococcus aureus [15] = assay: Antibacterial activity against Staphylococcus aureus ATCC 25923 assessed as reduction in bacterial growth at 12.5 uM incubated for 15 to 20 hrs by broth microdilution method relative to control; details: time 15-20 hrs
microRNA 21 [16] = assay: Inhibition of premature miRNA-21 (unknown origin) transfected in human MCF7 cells assessed as increase in PTEN expression at 5 uM incubated for 48 hrs by Western blot analysis; type: cell-based
Outline: (§2)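 MCF7 cells seeded at 4x10⁴/well, treated 24 h later at 5 μM for 48 h. Controls: antisense LNA transfected at 50 nM, kanamycin forms, streptomycin, untreated. Lysates (40 µg protein) run on SDS-PAGE and blotted to PVDF. Probed with PDCD4 or PTEN (1:1000) plus GAPDH (1:2000) antibodies overnight at 4 °C, then HRP secondary and ECL; bands quantified as fold change versus controls.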

MCF7 [17] = assay: Inhibition of epithelial-mesenchymal transition in human MCF7 cells increase in E-cadherin expression at 5 uM incubated for 48 hrs by inverted fluorescence microscopy
microRNA 21 [18] = assay: Inhibition of premature miRNA-21 (unknown origin) transfected in human MCF7 cells assessed as increase in PDCD4 expression at 5 uM incubated for 48 hrs by Western blot analysis; type: cell-based; outline: as §2
microRNA 21 [19] = assay: Binding affinity to pre-miRNA21 (unknown origin) by […]; type: nucleic-acid assay
Outline: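 Bio-layer interferometry (Octet RED96) with immobilized pre-miR21. Analytes run at 8-128 nM in 10 mM HEPES, 50 mM NaCl, 0.05% Tween20. Association 5 min, dissociation 10 min; regeneration in 50 mM NaOH, 1 M NaCl. KD derived from the binding curves.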

MCF7 [20] = assay: Antimigratory activity in human MCF7 cells assessed as […] at 5 uM incubated for 48 hrs by imaging analysis relative to control; type: functional
Outline: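 MCF-7 cells seeded densely and grown to confluence, then scratched with a pipette tip and washed with PBS. Treated at 5μM alongside an untreated well. Wound images quantified in ImageJ; three biological replicates, error bars ± S.D.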

[21] = Cytotoxicity against human MCF7 cells assessed as reduction cell viability at 2.5 to 5 uM incubated for 24 hrs by MTT assay; type: cell-based; details: dose 2.5-5 µM, read-out: INH
Outline: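 MTT assay in MCF7 cells seeded at 8000/well and treated 24 h after seeding at 0, 2.5, 5, 7.5 and 10 μM, in triplicate. After 24 h exposure, MTT (0.5 mg/ml) added for 4 h at 37 °C. Crystals dissolved in DMSO and absorbance read at 570 nm to give percent viable cells.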

NC[C@H]1O[C@H](O[C@H]2[C@H](O)[C@@H](O[C@H]3O[C@H](CNC(=O)CCC(=O)N[C@@H](Cc4ccc(O)cc4)C(=O)N[C@@H](CS)C(N)=O)[C@@H](O)[C@H](N)[C@H]3O)[C@H](N)C[C@@H]2N)[C@H](O)[C@@H](O)[C@@H]1O
inhibition of growth at 64 µM (Staphylococcus aureus [1]): 34%
growth inhibition (GI) (Pseudomonas aeruginosa [2]): inactive
growth inhibition (GI) (Escherichia coli [3]): inactive
inhibition (MCF7 [4]): Active
inhibition (microRNA 21 [5]): 133%
inhibition of growth at 64 µM (Staphylococcus aureus [6]): 38%

NC[C@H]1O[C@H](O[C@H]2[C@H](O)[C@@H](O[C@H]3O[C@H](CO)[C@@H](O)[C@H](N)[C@H]3O)[C@H](N)C[C@@H]2N)[C@H](O)[C@@H](O)[C@@H]1O [KANAMYCIN]
inhibition of growth at 64 µM (Escherichia coli [7]): 100%
MIC (Escherichia coli [8]): 4 µM (≈ 1.94 µg/mL)
inhibition of growth at 64 µM (Staphylococcus aureus [1]): 100%
inhibition (MCF7 [4]): inactive
inhibition (microRNA 21 [5]): 107% and 100%
inhibition of growth at 64 µM (Pseudomonas aeruginosa [9]): 11%
MIC (Staphylococcus aureus [10]): 4 µM (≈ 1.94 µg/mL)
MIC (Pseudomonas aeruginosa [11]): > 256 µM
MIC (Staphylococcus aureus [12]): > 256 µM
IC50 (microRNA 21 [13]): 1100 nM
inhibition of growth at 64 µM (Staphylococcus aureus [6]): 41%

NC[C@H]1O[C@H](O[C@H]2[C@H](O)[C@@H](O[C@H]3O[C@H](CNC(=O)CCC(=O)N[C@@H](Cc4ccccc4)C(=O)N[C@@H](CS)C(N)=O)[C@@H](O)[C@H](N)[C@H]3O)[C@H](N)C[C@@H]2N)[C@H](O)[C@@H](O)[C@@H]1O
inhibition (microRNA 21 [14]): Active
growth inhibition (GI) (Staphylococcus aureus [15]): inactive
inhibition (microRNA 21 [16]): Active
inhibition (MCF7 [17]): Active
growth inhibition (GI) (Pseudomonas aeruginosa [2]): inactive
growth inhibition (GI) (Escherichia coli [3]): inactive
inhibition (microRNA 21 [18]): Active
Kd (microRNA 21 [19]): 43.6 nM
Activity (MCF7 [20]): >50%
inhibition (microRNA 21 [5]): 140%
cytotoxicity at 24 h, up to 5 µM [21]: 2%
inhibition of growth at 64 µM (Staphylococcus aureus [6]): 22%

N=C(N)NCCC[C@H](NC(=O)[C@H](CCCNC(=N)N)NC(=O)CCC(=O)NC[C@H]1O[C@H](O[C@@H]2[C@@H](O)[C@H](O[C@H]3O[C@H](CN)[C@@H](O)[C@H](O)[C@H]3O)[C@@H](N)C[C@H]2N)[C@H](O)[C@@H](N)[C@@H]1O)C(N)=O
inhibition of growth at 64 µM (Escherichia coli [7]): 25%
inhibition (microRNA 21 [14]): Active
inhibition of growth at 64 µM (Staphylococcus aureus [1]): 29%
inhibition (microRNA 21 [18]): Active
Activity (microRNA 21 [19]; dose 16.0 nM): Active
inhibition (microRNA 21 [5]): 137%
inhibition of growth at 64 µM (Pseudomonas aeruginosa [9]): 11%
inhibition of growth at 64 µM (Staphylococcus aureus [6]): 30%

CN[C@@H]1[C@H](O[C@H]2[C@H](O[C@H]3[C@H](O)[C@@H](O)[C@H](N=C(N)N)[C@@H](O)[C@@H]3N=C(N)N)O[C@@H](C)[C@]2(O)C=O)O[C@@H](CO)[C@H](O)[C@H]1O
inhibition (microRNA 21 [5]): 107%

NC[C@H]1O[C@H](O[C@H]2[C@H](O)[C@@H](O[C@H]3O[C@H](CNC(=O)CCC(=O)N[C@@H](Cc4ccc(O)cc4)C(=O)N[C@@H](CC(=O)O)C(N)=O)[C@@H](O)[C@H](N)[C@H]3O)[C@H](N)C[C@@H]2N)[C@H](O)[C@@H](O)[C@@H]1O
inhibition (microRNA 21 [14]): Active
growth inhibition (GI) (Staphylococcus aureus [15]): inactive
growth inhibition (GI) (Pseudomonas aeruginosa [2]): inactive
growth inhibition (GI) (Escherichia coli [3]): inactive
inhibition (microRNA 21 [18]): Active
inhibition (microRNA 21 [5]): 5%
growth inhibition (GI) (Staphylococcus aureus [6]): inactive

C[C@@H](O)[C@H](NC(=O)[C@H](CCCNC(=N)N)NC(=O)CCC(=O)NC[C@H]1O[C@H](O[C@@H]2[C@@H](O)[C@H](O[C@H]3O[C@H](CN)[C@@H](O)[C@H](O)[C@H]3O)[C@@H](N)C[C@H]2N)[C@H](O)[C@@H](N)[C@@H]1O)C(N)=O
growth inhibition (GI) (Staphylococcus aureus [15]): inactive
growth inhibition (GI) (Pseudomonas aeruginosa [2]): inactive
growth inhibition (GI) (Escherichia coli [3]): inactive
inhibition (microRNA 21 [5]): 131%
growth inhibition (GI) (Staphylococcus aureus [6]): inactive

N=C(N)NCCC[C@H](NC(=O)CCC(=O)NC[C@H]1O[C@H](O[C@@H]2[C@@H](O)[C@H](O[C@H]3O[C@H](CN)[C@@H](O)[C@H](O)[C@H]3O)[C@@H](N)C[C@H]2N)[C@H](O)[C@@H](N)[C@@H]1O)C(=O)N[C@@H](CS)C(N)=O
inhibition of growth at 64 µM (Escherichia coli [7]): 13%
inhibition of growth at 64 µM (Staphylococcus aureus [1]): 20%
growth inhibition (GI) (Pseudomonas aeruginosa [2]): inactive
inhibition of growth at 64 µM (Staphylococcus aureus [6]): 25%
